ChEMBL document CHEMBL1149787, “Synthesis and cannabinoid activity of 1-substituted-indole-3-oxadiazole derivatives: novel agonists for the CB1 receptor” (Eur J Med Chem, 2008)
The source made the active and inactive calls. No cut-off for these calls is given here.

Tests used:
Cannabinoid receptor 1 [1] = molecular target: Cannabinoid receptor 1 (Rattus norvegicus, UniProt P20272); experiment: (§1) Displacement of [3H]SR141716A from CB1 receptor in Sprague-Dawley rat cerebellum membrane; type: tissue-based
[2] = molecular target: Cannabinoid receptor 1 (Mus musculus) (UniProt P47746); experiment: Agonist activity at CB1 receptor in electrically-stimulated Swiss mouse vas deferens at 1.0 uM; type: functional, tissue-based
Summary of the method: (§2)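 Electrically stimulated mouse vas deferens. Prostatic end tied between parallel field electrodes, epididymal end attached to an isometric force transducer. Tissue stretched by 0.5 g force, equilibrated 10 min, then stimulated with trains of three pulses (4 Hz, 0.5 ms, 100 V) every 20 s. Effect taken as % decrease of pre-drug twitch force; single concentrations expressed relative to vehicle.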

Cannabinoid receptor 1 [3] = molecular target: Cannabinoid receptor 1 (Homo sapiens, UniProt P21554); experiment: Agonist activity at CB1 receptor; type: functional
[4] = molecular target: T1, Cannabinoid receptor 2 (Rattus norvegicus) (UniProt Q9QZN9); experiment: Displacement of [3H]WIN-55212-2 from CB2 receptor in Sprague-Dawley rat spleen membrane at 10 uM; type: cell membranes
T1 sequence (whole entry): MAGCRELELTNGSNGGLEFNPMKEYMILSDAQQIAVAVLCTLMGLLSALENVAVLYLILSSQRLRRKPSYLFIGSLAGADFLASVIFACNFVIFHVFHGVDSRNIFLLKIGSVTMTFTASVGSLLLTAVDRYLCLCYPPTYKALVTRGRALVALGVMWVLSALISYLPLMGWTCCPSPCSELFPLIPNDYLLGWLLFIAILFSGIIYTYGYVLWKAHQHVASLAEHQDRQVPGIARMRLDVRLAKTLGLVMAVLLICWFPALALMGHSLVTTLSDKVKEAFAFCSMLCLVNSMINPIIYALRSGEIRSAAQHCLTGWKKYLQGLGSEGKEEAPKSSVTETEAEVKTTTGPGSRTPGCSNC
Summary of the method: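 Spleen membranes from Sprague Dawley rats (supernatant spun at 23,800g, pellet kept) in tris-HCl pH 7.4 with MgCl2 and EGTA. 30.0 µg protein per tube with 1.0 mg/mL BSA, 0.2 nM [3H]WIN-55,212-2 and test drug, triplicate, 30 °C for 90 min. Nonspecific binding defined with 1.0 µM unlabelled WIN-55,212-2. Filtration, scintillation counting, nonlinear regression; means of at least four estimates.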

[5] = molecular target: T1, Cannabinoid receptor 2 (Rattus norvegicus); experiment: (§3) Displacement of [3H]WIN-55212-2 from CB2 receptor in Sprague-Dawley rat spleen membrane; type: cell membranes
[6] = molecular target: Cannabinoid receptor 1 (Rattus norvegicus) (UniProt P20272); experiment: as §1; type: tissue-based
[7] = molecular target: Cannabinoid receptor 1 (Mus musculus) (UniProt P47746); experiment: Agonist activity at CB1 receptor in electrically-stimulated Swiss mouse vas deferens; type: functional, tissue-based; summary of the method: as §2
Cannabinoid receptor 2 [8] = molecular target: T2, Cannabinoid receptor 2 (Rattus norvegicus, UniProt Q9QZN9); experiment: as §3; type: cell membranes
T2 sequence (Q9QZN9 whole entry): T1 sequence (whole entry)

Cannabinoid receptor 2 [9] = molecular target: Cannabinoid receptor 2 (Homo sapiens, UniProt P34972); experiment: Activity at CB2 receptor
[10] = Selectivity for CB2 receptor over CB1 receptor

Sequence of Cannabinoid receptor 1 (Mus musculus) (P47746 whole entry): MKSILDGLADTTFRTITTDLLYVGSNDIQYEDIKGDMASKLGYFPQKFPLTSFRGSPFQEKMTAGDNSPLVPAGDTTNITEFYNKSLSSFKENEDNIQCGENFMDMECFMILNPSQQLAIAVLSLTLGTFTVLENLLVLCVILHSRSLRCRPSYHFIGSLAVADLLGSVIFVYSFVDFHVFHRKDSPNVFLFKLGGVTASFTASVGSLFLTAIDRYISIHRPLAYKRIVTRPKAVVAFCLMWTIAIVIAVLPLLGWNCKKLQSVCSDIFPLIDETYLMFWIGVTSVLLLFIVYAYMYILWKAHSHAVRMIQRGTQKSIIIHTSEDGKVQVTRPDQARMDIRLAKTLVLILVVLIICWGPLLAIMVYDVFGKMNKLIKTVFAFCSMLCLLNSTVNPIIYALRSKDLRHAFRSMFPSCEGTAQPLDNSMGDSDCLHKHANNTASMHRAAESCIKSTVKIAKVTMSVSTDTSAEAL
Sequence of Cannabinoid receptor 1 (Rattus norvegicus, UniProt P20272) (P20272 whole entry): as the sequence (P47746 whole entry) above, with D95E counted along it
Sequence of Cannabinoid receptor 1 (Homo sapiens, UniProt P21554) (P21554 whole entry): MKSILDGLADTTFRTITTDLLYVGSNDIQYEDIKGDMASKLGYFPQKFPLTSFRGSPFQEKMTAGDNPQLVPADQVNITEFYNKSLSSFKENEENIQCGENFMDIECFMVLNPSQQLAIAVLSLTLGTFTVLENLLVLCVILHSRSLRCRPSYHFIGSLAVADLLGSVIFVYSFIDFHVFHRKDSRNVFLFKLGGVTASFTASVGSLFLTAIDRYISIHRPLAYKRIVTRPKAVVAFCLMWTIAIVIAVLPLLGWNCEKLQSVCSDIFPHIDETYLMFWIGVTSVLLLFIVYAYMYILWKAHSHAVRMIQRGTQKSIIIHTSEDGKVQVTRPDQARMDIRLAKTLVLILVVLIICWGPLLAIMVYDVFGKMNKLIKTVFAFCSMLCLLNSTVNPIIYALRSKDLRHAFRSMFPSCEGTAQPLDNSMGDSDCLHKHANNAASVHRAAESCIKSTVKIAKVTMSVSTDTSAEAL
Sequence of Cannabinoid receptor 1 (Rattus norvegicus) (P20272 whole entry): as the sequence (P47746 whole entry) above, with D95E counted along it
Sequence of Cannabinoid receptor 2 (Homo sapiens, UniProt P34972) (P34972 whole entry): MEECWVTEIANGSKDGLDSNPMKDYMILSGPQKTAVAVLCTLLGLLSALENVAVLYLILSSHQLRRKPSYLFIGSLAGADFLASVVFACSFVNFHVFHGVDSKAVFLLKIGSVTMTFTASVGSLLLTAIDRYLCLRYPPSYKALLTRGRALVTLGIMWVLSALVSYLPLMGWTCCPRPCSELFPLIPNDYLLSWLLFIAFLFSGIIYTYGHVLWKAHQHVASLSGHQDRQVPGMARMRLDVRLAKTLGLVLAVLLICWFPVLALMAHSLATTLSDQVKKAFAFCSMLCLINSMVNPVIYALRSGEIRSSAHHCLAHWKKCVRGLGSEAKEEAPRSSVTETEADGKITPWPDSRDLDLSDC

## CCCCC(C)(C)c1cc(O)c2c(c1)OC(C)(C)[C@H]1CC=C(CO)C[C@H]21
Cannabinoid receptor 1 [1]
  IC50: 3.22 µM

## Clc1ccccc1Cc1noc(-c2cn(CCN3CCOCC3)c3ccccc23)n1
[2]
  inhibition: 95%
Cannabinoid receptor 1 [1]
  IC50: 7.4 µM

## CCCCCn1cc(-c2nc(Cc3ccccc3)no2)c2ccccc21
[2]
  inhibition: 100%
Cannabinoid receptor 1 [1]
  IC50: 8.8 µM

## COc1ccc(C(=O)c2c(C)n(CCN3CCOCC3)c3ccccc23)cc1 [PRAVADOLINE]
Cannabinoid receptor 1 [3]
  IC50: 0.453 µM

## c1ccc(-c2ccc(-c3noc(-c4cn(CCN5CCOCC5)c5ccccc45)n3)cc2)cc1
[2]
  inhibition: 11.4%
Cannabinoid receptor 1 [1]
  IC50: 1.52 µM
[4]
  inhibition: 14%

## O=C(c1nc(-c2ccccc2)no1)c1cn(CCN2CCOCC2)c2ccccc12
[2]
  inhibition: 44.3%
[5]
  Activity: inactive

## O=C(Cn1cc(-c2nc(Cc3ccccc3Cl)no2)c2ccccc21)N1CCOCC1
[6]
  Activity: inactive

## c1ccc(Cc2noc(-c3cn(CCN4CCCCC4)c4ccccc34)n2)cc1
[7]
  agonist potency (pEC50): 5.6
Cannabinoid receptor 1 [1]
  IC50: 5.6 µM

## c1ccc(-c2noc(-c3cn(CCN4CCOCC4)c4ccccc34)n2)cc1
[7]
  agonist potency (pEC50): 6.47
Cannabinoid receptor 1 [1]
  IC50: 0.25 µM
Cannabinoid receptor 2 [8]
  IC50: 4.03 µM

## c1csc(Cc2noc(-c3cn(CCN4CCOCC4)c4ccccc34)n2)c1
[2]
  inhibition: 81%
Cannabinoid receptor 1 [1]
  IC50: 6.8 µM

## O=C(O)CCCCn1cc(-c2nc(Cc3ccc4ccccc4c3)no2)c2ccccc21
[2]
  inhibition: 53.6%

## O=C(Cn1cc(-c2nc(Cc3ccccc3)no2)c2ccccc21)N1CCOCC1
[2]
  inhibition: 17%
[5]
  Activity: inactive

## Brc1ccc(Cc2noc(-c3cn(CCN4CCOCC4)c4ccccc34)n2)cc1
[2]
  inhibition: 58%
Cannabinoid receptor 1 [1]
  IC50: 6.2 µM

## O=C(Cn1cc(-c2nc(-c3ccccc3)no2)c2ccccc21)N1CCOCC1
[2]
  inhibition: -5.29%
[5]
  Activity: inactive

## c1ccc(Cc2noc(-c3cn(CCN4CCOCC4)c4ccccc34)n2)cc1
[7]
  agonist potency (pEC50): 7
Cannabinoid receptor 1 [1]
  IC50: 2.62 µM
Cannabinoid receptor 2 [8]
  IC50: 1.1 µM

## Cc1c(CCN2CCOCC2)c2ccccc2n1C(=O)c1cccc2ccccc12
Cannabinoid receptor 2 [9]
  Ki: 0.0085 µM
[10]
  Selectivity ratio: 160

## CC(=O)Oc1cn(CCN2CCOCC2)c2ccccc12
[2]
  inhibition: 81.8%

## O=C1NC(Cn2cc(-c3nc(Cc4ccccc4)no3)c3ccccc32)CO1 (stereo unspecified)
[2]
  inhibition: 15.8%
Cannabinoid receptor 1 [1]
  IC50: 6.1 µM

## c1ccc2cc(Cc3noc(-c4cn(CCN5CCOCC5)c5ccccc45)n3)ccc2c1
[2]
  inhibition: 95.6%

## c1ccc(Cc2noc(-c3cn(CCN4CCOCC4)cn3)n2)cc1
[2]
  inhibition: 46.8%
[6]
  Activity: inactive

## c1ccc2cc(Cc3noc(-c4cn(CCN5CCCC5)c5ccccc45)n3)ccc2c1
[2]
  inhibition: 78.6%

## COc1ccc(Cc2noc(-c3cn(CCN4CCOCC4)c4ccccc34)n2)cc1
[2]
  inhibition: 39.2%

## COc1ccc2c(c1)c(CCN1CCOCC1)c(C)n2C(=O)c1cccc(Cl)c1Cl
[10]
  Selectivity ratio: 160

## c1ccc(Cc2noc(-c3cn(CCN4CCCC4)c4ccccc34)n2)cc1
[7]
  agonist potency (pEC50): 7.2

## O=C(c1nc(Cc2ccccc2)no1)c1cn(CCN2CCOCC2)c2ccccc12
[2]
  inhibition: 22.4%

## CCOC(=O)CCCCn1cc(-c2nc(Cc3ccc4ccccc4c3)no2)c2ccccc21
[2]
  inhibition: 41.6%

## c1ccc(CCc2noc(-c3cn(CCN4CCOCC4)c4ccccc34)n2)cc1
[2]
  inhibition: 90%
Cannabinoid receptor 1 [1]
  IC50: 6.8 µM

## COc1ccc(C(=O)c2c3n(c4ccccc24)C(CN2CCOCC2)CC3)cc1 (stereo unspecified)
Cannabinoid receptor 1 [3]
  IC50: 0.00032 µM
